ChEMBL document CHEMBL1123757, “Selective thromboxane synthetase inhibitors and antihypertensive agents. New derivatives of 4-hydrazino-5H-pyridazino[4,5-b]indole, 4-hydrazinopyridazino[4,5-a]indole, and related compounds” (J Med Chem, 1987)

Key:
Rattus norvegicus [1] = assay: Antihypertensive activity in spontaneously hypertensive rats (SHR) measured by percentage fall in arterial pressure (AP) at 5 mg/kg administered perorally at 5 h; No significance; assay type: functional, organism-based; set-up: dose 5 mg/kg; conditions: Artery
How it was run: (§1)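 Oral dosing at 2.5 mL/kg to unanesthetized male and female Okamoto-strain SHR (8 weeks old, 300–350 g, systolic pressure ≥190 mmHg, heart rate 400–650 beats/min), five per dose. Vehicle was normal saline or saline with 0.2% (carboxymethyl)cellulose and 1.0% Tween 80. AP measured on the tail by mechanical transduction at set times; expressed as percentage fall from control.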

Rattus norvegicus [2] = assay: Antihypertensive activity in spontaneously hypertensive rats (SHR) measured by percentage fall in cardiac rhythm (CR) at 25 mg/kg administered perorally at 3 h;No significance; assay type: functional, organism-based; set-up: dose 25 mg/kg; conditions: Heart
How it was run: (§2)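 Conscious SHR (Okamoto strain), 8 weeks old, male and female, 300–350 g, systolic BP ≥190 mmHg, CR 400–650 beats/min. Given ip or po at 2.5 mL/kg in normal saline or saline with 0.2% (carboxymethyl)cellulose and 1.0% Tween 80. Tail AP and CR recorded by mechanical transduction at 1, 3, 5 and 24 h, five animals per dose. Effect expressed as % fall versus control.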

Rattus norvegicus [3] = assay: Antihypertensive activity in spontaneously hypertensive rats (SHR) measured by percentage fall in cardiac rhythm (CR) at 5 mg/kg administered intraperitoneally at 24 h; No significance; assay type: functional, organism-based; set-up: dose 5 mg/kg; conditions: Heart; how it was run: as §2
Rattus norvegicus [4] = assay: Percent fall in systolic blood pressure, directly measured on carotid (iv on the jugular vein) of spontaneously hypertensive rats at 1 mg/kg after 180 minutes; No significance; assay type: functional, organism-based; set-up: dose 1 mg/kg; conditions: Artery
How it was run: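 Anesthetized (sodium pentobarbital, 70 mg/kg) male and female Okamoto SHR, 8 weeks old, 300–350 g. Given iv into the jugular vein in normal saline. Arterial pressure and cardiac rhythm are recorded directly from the carotid by polygraph at set times after dosing. Each is expressed as percent change from the pre-dose control value.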

Rattus norvegicus [5] = assay: Antihypertensive activity in spontaneously hypertensive rats (SHR) measured by percentage fall in cardiac rhythm (CR) at 25 mg/kg administered perorally at 24 h; No significance; assay type: functional, organism-based; set-up: dose 25 mg/kg; conditions: Heart; how it was run: as §2
Rattus norvegicus [6] = assay: Antihypertensive activity in spontaneously hypertensive rats (SHR) measured by percentage fall in arterial pressure (AP) at 5 mg/kg administered perorally at 24 h; No significance; assay type: functional, organism-based; set-up: dose 5 mg/kg; conditions: Artery; how it was run: as §1
Rattus norvegicus [7] = assay: Antihypertensive activity in spontaneously hypertensive rats (SHR) measured by percentage fall in arterial pressure (AP) at 1 mg/kg administered intraperitoneally at 24 h; No significance; assay type: functional, organism-based; set-up: dose 1 mg/kg; conditions: Artery
How it was run: (§3)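 Unanesthetized Okamoto-strain SHR, male and female, 8 weeks old, 300–350 g, systolic pressure ≥190 mmHg, heart rate 400–650 beats/min; five animals per dose. Given ip at 2.5 mL/kg, dissolved or suspended in normal saline or saline with 0.2% (carboxymethyl)cellulose and 1.0% Tween 80. Tail AP and CR recorded by mechanical transduction at set times; reported as percentage fall from control.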

Rattus norvegicus [8] = assay: Antihypertensive activity in spontaneously hypertensive rats (SHR) measured by percentage fall in cardiac rhythm (CR) at 5 mg/kg administered intraperitoneally at 3 h;No significance; assay type: functional, organism-based; set-up: dose 5 mg/kg; conditions: Heart; how it was run: as §2
Rattus norvegicus [9] = assay: Antihypertensive activity in spontaneously hypertensive rats (SHR) measured by percentage fall in cardiac rhythm (CR) at 5 mg/kg administered perorally at 3 h;No significance; assay type: functional, organism-based; set-up: dose 5 mg/kg; conditions: Heart; how it was run: as §2
Rattus norvegicus [10] = assay: Antihypertensive activity in spontaneously hypertensive rats (SHR) measured by percentage fall in cardiac rhythm (CR) at 25 mg/kg administered intraperitoneally at 24 h;No significance; assay type: functional, organism-based; set-up: dose 25 mg/kg; conditions: Heart; how it was run: as §3
Homo sapiens [11] = species on record: Homo sapiens; assay: In vitro inhibition of platelet aggregation induced by AA (PRP incubated for 60 minutes at 37 degree C) at 10e-5 M;No significance; assay type: functional
How it was run: (§4)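 Human venous blood anticoagulated with 3.8% sodium citrate (1:9). PRP from centrifugation at 800 rpm for 10 min at room temperature. Count adjusted with PPP to […]. Compound in saline with 10% ethylene glycol is added to PRP and incubated at 37 °C before the agonist. Agonists: ADP 2×10^-5 M, AA 0.6 mM, PGH2 2.8 μM, adrenaline 0.6 μM. Born absorbance aggregometry; n = 5.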

Rattus norvegicus [12] = assay: Antihypertensive activity in spontaneously hypertensive rats (SHR) measured by percentage fall in arterial pressure (AP) at 1 mg/kg administered intraperitoneally at 5 h; No significance; assay type: functional, organism-based; set-up: dose 1 mg/kg; conditions: Artery; how it was run: as §3
Homo sapiens [13] = species on record: Homo sapiens; assay: In vitro inhibition of platelet aggregation induced by DD (PRP incubated for 5 minutes at 37 degree C) at 10e-5 M;No significance; assay type: functional; how it was run: as §4
Rattus norvegicus [14] = assay: Antihypertensive activity in spontaneously hypertensive rats (SHR) measured by percentage fall in cardiac rhythm (CR) at 25 mg/kg administered perorally at 5 h; No significance; assay type: functional, organism-based; set-up: dose 25 mg/kg; conditions: Heart; how it was run: as §2
Rattus norvegicus [15] = assay: Antihypertensive activity in spontaneously hypertensive rats (SHR) measured by percentage fall in arterial pressure (AP) at 25 mg/kg administered perorally at 5 h; No significance; assay type: functional, organism-based; set-up: dose 25 mg/kg; conditions: Artery; how it was run: as §1
Rattus norvegicus [16] = assay: Antihypertensive activity in spontaneously hypertensive rats (SHR) measured by percentage fall in cardiac rhythm (CR) at 5 mg/kg administered perorally at 24 h; No significance; assay type: functional, organism-based; set-up: dose 5 mg/kg; conditions: Heart; how it was run: as §2
Rattus norvegicus [17] = assay: Antihypertensive activity in spontaneously hypertensive rats (SHR) measured by percentage fall in cardiac rhythm (CR) at 5 mg/kg administered intraperitoneally at 1 h;No significance; assay type: functional, organism-based; set-up: dose 5 mg/kg; conditions: Heart; how it was run: as §2
Rattus norvegicus [18] = assay: Antihypertensive activity in spontaneously hypertensive rats (SHR) measured by percentage fall in arterial pressure (AP) at 25 mg/kg administered perorally at 24 h; No significance; assay type: functional, organism-based; set-up: dose 25 mg/kg; conditions: Artery; how it was run: as §1
Rattus norvegicus [19] = assay: Antihypertensive activity in spontaneously hypertensive rats (SHR) measured by percentage fall in cardiac rhythm (CR) at 25 mg/kg administered intraperitoneally at 1 h;No significance; assay type: functional, organism-based; set-up: dose 25 mg/kg; conditions: Heart; how it was run: as §3
Rattus norvegicus [20] = assay: Antihypertensive activity in spontaneously hypertensive rats (SHR) measured by percentage fall in cardiac rhythm (CR) at 5 mg/kg administered perorally at 5 h; No significance; assay type: functional, organism-based; set-up: dose 5 mg/kg; conditions: Heart; how it was run: as §2

CCOc1ccc2[nH]c3c(NN)nncc3c2c1
inactive: Decrease in AP (Rattus norvegicus [1]) No significant values | Decrease in blood pressure (Rattus norvegicus [2]) No significant values | Decrease in CR (Rattus norvegicus [3]) No significant values | Decrease in AP (Rattus norvegicus [4]) No significant values | Decrease in AP (Rattus norvegicus [5]) No significant values | Decrease in AP (Rattus norvegicus [6]) No significant values | Decrease in AP (Rattus norvegicus [7]) No significant values | Decrease in blood pressure (Rattus norvegicus [8]) No significant values | Decrease in blood pressure (Rattus norvegicus [9]) No significant values | Decrease in CR (Rattus norvegicus [10]) No significant values | inhibition (Homo sapiens [11]) No significant values | Decrease in AP (Rattus norvegicus [12]) No significant values | inhibition (Homo sapiens [13]) No significant values | Decrease in CR (Rattus norvegicus [14]) No significant values | Decrease in AP (Rattus norvegicus [15]) No significant values | Decrease in CR (Rattus norvegicus [16]) No significant values | Decrease in CR (Rattus norvegicus [17]) No significant values | Decrease in blood pressure (Rattus norvegicus [18]) No significant values | Decrease in CR (Rattus norvegicus [19]) No significant values | Decrease in AP (Rattus norvegicus [20]) No significant values
